Results from ChEMBL document CHEMBL1177705, “Synthesis and biological characterization of the histone deacetylase inhibitor largazole and C7- modified analogues” (J Med Chem, 2010).
Activity calls are given as the source filed them. The rule behind the calls is not given here.

Legend:
NB-4 [1] = experiment: Induction of p21WAF1/CIP1 expression in human NB4 cells at 5 uM after 24 hrs by Western blot analysis; format: functional, cell-based
Outline: (§1)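 NB4 cells treated with compounds from DMSO, harvested and PBS-washed. Lysis was 15 min at 4 °C in 50 mM Tris-HCl pH 7.4, 150 mM NaCl, 1% NP40, 10 mM NaF, 1 mM PMSF and protease inhibitors, then spun 30 min at 4 °C. Protein was measured by Bradford and lysates immunoblotted, with ERK1 as loading control.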

NB-4 [2] = experiment: Cell cycle arrest in human NB4 cells assessed as increase in accumulation at pre-G1 phase at 5 uM after 24 hrs by FACS analysis; format: functional, cell-based
Outline: (§2)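 NB4 acute promyelocytic leukemia cells grown in RPMI 1640 with heat-inactivated FBS, glutamine, antibiotics, 37 °C, 5% CO2. Compounds given from DMSO. They were kept 30 min in the dark, then DNA content was read by flow cytometry with the pre-G1 fraction scored. Run in triplicate.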

Tubulin (Homo sapiens) = Tubulin (Homo sapiens) (UniProt P68371+Q9H4B7+P0DPH7+P68366+Q13509+Q71U36+P04350+Q3ZCM7+P07437+P68363+Q9BQE3+Q6PEY2+Q13885+Q9BVA1+Q9BUF5); experiment: Inhibition of HDAC in human NB4 cells assessed as increase in acetylate tubulin level at 5 uM after 24 hrs by Western blot analysis; format: cell-based; details: NB-4; outline: as §1
Histone deacetylase 4 = Histone deacetylase 4 (Homo sapiens, UniProt P56524); experiment: Inhibition of human recombinant HDAC4 after 15 mins by fluorimetric assay
Sequence of Histone deacetylase 4 (P56524 whole entry): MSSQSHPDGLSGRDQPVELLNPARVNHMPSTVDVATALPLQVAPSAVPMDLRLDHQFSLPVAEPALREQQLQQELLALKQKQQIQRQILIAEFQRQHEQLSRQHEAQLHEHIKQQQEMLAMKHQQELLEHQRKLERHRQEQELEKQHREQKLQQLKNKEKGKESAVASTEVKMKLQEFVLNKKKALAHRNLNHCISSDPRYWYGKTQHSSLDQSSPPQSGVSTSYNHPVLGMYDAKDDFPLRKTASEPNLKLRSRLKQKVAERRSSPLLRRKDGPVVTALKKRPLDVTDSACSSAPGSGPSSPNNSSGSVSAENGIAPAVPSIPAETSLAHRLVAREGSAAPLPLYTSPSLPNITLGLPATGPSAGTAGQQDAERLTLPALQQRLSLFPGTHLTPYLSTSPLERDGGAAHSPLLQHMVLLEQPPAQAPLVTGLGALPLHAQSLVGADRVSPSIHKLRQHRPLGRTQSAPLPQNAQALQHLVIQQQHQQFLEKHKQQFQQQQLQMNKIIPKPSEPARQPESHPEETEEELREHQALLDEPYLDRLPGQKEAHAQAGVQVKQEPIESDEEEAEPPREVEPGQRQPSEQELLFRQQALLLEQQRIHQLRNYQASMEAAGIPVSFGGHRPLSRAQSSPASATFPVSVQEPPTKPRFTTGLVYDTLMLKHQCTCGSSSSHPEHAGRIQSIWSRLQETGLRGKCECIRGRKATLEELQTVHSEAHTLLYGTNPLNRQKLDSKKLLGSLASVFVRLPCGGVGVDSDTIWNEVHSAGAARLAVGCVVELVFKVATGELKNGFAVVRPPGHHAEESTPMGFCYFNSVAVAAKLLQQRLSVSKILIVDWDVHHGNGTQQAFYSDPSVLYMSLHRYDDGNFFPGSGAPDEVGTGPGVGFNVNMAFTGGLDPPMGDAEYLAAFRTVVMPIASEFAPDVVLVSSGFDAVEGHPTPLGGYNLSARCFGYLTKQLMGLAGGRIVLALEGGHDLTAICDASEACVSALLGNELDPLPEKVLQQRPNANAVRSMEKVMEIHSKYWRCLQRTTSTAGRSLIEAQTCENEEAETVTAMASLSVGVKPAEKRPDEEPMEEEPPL

NB-4 [3] = experiment: Cell cycle arrest in human NB4 cells assessed as increase in accumulation at pre-G1 phase at 1 uM after 24 hrs by FACS analysis; format: functional, cell-based; outline: as §2
[4] = target: Histone deacetylase (Homo sapiens) (UniProt Q13547+O15379+Q9UBN7+Q92769+Q9UQL6+Q8WUI4+Q9BY41+Q96DB2+P56524+Q9UKV0+Q969S8); details: NB-4, at 5 µM
Histone deacetylase 1 [5] = target: T1, Histone deacetylase 1 (Homo sapiens, UniProt Q13547); experiment: Inhibition of human recombinant HDAC1 after 15 mins by fluorimetric assay
T1 sequence (Q13547 whole entry): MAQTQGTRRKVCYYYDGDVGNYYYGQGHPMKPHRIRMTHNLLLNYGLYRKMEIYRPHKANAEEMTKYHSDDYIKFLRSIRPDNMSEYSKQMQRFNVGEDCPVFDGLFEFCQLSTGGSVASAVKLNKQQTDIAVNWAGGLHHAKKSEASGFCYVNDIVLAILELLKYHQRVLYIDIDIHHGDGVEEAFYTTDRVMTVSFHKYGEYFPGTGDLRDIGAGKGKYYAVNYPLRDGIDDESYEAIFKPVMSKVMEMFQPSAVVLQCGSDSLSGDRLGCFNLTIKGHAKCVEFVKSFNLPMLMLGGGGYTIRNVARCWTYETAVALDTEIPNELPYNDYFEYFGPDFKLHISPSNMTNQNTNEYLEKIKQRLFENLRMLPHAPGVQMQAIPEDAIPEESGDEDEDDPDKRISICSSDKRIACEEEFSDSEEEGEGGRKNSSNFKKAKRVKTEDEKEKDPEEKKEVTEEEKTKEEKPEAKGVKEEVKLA

NB-4 [6] = experiment: Effect on differentiation of human NB4 cells assessed as induction of CD11c expression at 5 uM after 24 hrs by propidium iodide staining-base FACS analysis; format: functional
Outline: (§3)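 NB4 cells in RPMI 1640/FBS at 37 °C, 5% CO2, treated with compounds from DMSO. 2.5 × 10^5 cells were pelleted and PBS-washed, then stained 30 min at 4 °C in the dark with PE-anti-CD11c, with PE-IgG as isotype background control. Cells were resuspended in PBS with 0.25 μg/mL PI and analysed by flow cytometry, excluding PI-positive cells. Run in triplicate.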

NB-4 [7] = experiment: Effect on differentiation of human NB4 cells assessed as induction of CD11c expression at 5 uM after 48 hrs by propidium iodide staining-base FACS analysis; format: functional; outline: as §3
Histone deacetylase 1 [8] = target: T1, Histone deacetylase 1; experiment: Ratio of largazole IC50 to compound IC50 for human recombinant HDAC1
NB-4 [9] = experiment: Cell cycle arrest in human NB4 cells assessed as mild increase in accumulation at pre-G1 phase at 5 uM after 48 hrs by FACS analysis; format: functional, cell-based; outline: as §2
Histone deacetylase 1 [10] = target: T1, Histone deacetylase 1; experiment: Ratio of compound IC50 to largazole IC50 for human recombinant HDAC1
Outline: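 Enzyme was preincubated with compound 15 min at 37 °C, then 50 μM specific fluorogenic substrate was added. Reaction ran 1 h at 37 °C with gentle shaking, read by fluorescence; IC50 derived.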

Row | Structure (SMILES) | Activity (NB-4 [1]) | Activity (NB-4 [2]) | increase in acetylated tubulin (active/not active) (Tubulin (Homo sapiens)) | IC50 (Histone deacetylase 4) | Activity (NB-4 [3]) | inhibition [4] | IC50 (Histone deacetylase 1 [5]) | Activity (NB-4 [6]) | Activity (NB-4 [7]) | Ratio IC50 (Histone deacetylase 1 [8]) | Activity (NB-4 [9]) | Ratio IC50 (Histone deacetylase 1 [10])
1 | O=C(CCCCCCC(=O)Nc1ccccc1)NO | Active | Active | Active |  |  |  |  |  |  |  |  | 
2 | CCCCCCCC(=O)SCC/C=C/[C@@H]1CC(=O)NCc2nc(cs2)C2=N[C@@H](CS2)C(=O)N[C@@H](C(C)C)C(=O)O1 | Active | Active | Active | 7.5 µM | Active | Active | 0.0137 µM | 5% | 5% |  |  | 
3 | CCCCCCCC(=O)SCC/C=C/[C@@H]1CC(=O)NCc2nc(cs2)-c2nc(cs2)C(=O)N[C@@H](C(C)C)C(=O)O1 |  | inactive | inactive | 3 µM |  | Active | 0.0047 µM | 5% | 5% | 2 | Active | 
4 | Nc1ccccc1NC(=O)c1ccc(CNC(=O)OCc2cccnc2)cc1 | Active | Active |  |  |  |  |  |  |  |  |  | 
5 | CC1=C(/C=C/C(C)=C/C=C/C(C)=C/C(=O)O)C(C)(C)CCC1 |  |  |  |  | Active |  |  |  |  |  |  | 
6 | CCCCCCCC(=O)SCC/C=C/[C@@H]1CC(=O)NCc2nc(cs2)C2=N[C@@](Cc3ccccc3)(CS2)C(=O)N[C@@H](C(C)C)C(=O)O1 | Active | Active | Active | 3 µM | Active | Active | 0.0045 µM | 5% | 5% |  |  | 
7 | CCCCCCCC(=O)SCC/C=C/[C@@H]1CC(=O)NCc2nc(cs2)C2=N[C@@](CC)(CS2)C(=O)N[C@@H](C(C)C)C(=O)O1 | Active | Active | Active | 4.9 µM | Active | Active | 0.161 µM | 5% | 5% |  |  | 10
8 | CCCCCCCC(=O)SCC/C=C/[C@@H]1CC(=O)NCc2nc(cs2)C2=N[C@@](C)(CS2)C(=O)N[C@@H](C(C)C)C(=O)O1 [LARGAZOLE] | Active | Active | Active | 3 µM | Active | Active | 0.0114 µM | 5% | 5% |  |  | 
